Measured values of several laboratories.
Target: Insulin receptor-related protein (INSRR, Homo sapiens, UniProt P14616)

Structure (SMILES) | read-out | technique | tested at | remaining binding [%]
c1cnn2ncc(-c3ccnc(N4CCC45COC5)n3)c2c1 | binding | – | 1 µM | 93
O=C(NCC1CCOCC1)c1n[nH]cc1NC(=O)c1c(F)cccc1F | binding | competition with immobilised ligand | 1 µM | 88
F[C@@H]1CCN(c2nccc(-c3cnn4ncccc34)n2)C1 | binding | – | 1 µM | 100
O=C(NCCCN1CCOCC1)c1ccc(Nc2nccc(-c3cc4ccccc4s3)n2)cc1 | binding | competition with immobilised ligand | 1 µM | 100
FC(F)(F)Oc1cccc(-c2cnc3ccc(-c4ccncc4)nn23)c1 | cell-free assay | competition with immobilised ligand | 5 µM | 96
C[C@@H]1CN(c2cc(-c3nn(C)c4ccc(OC5(C)CC5)cc34)ncn2)C[C@H](C)O1 | cell-free assay | competition with immobilised ligand | 1 µM | 91
COc1cnc(Nc2cccc(S(N)(=O)=O)c2)nc1N1CCN(c2ccccc2)C(=O)C1 | binding | competition with immobilised ligand | 1 µM | 100
CN(C)c1nccc(-c2cnc3ncccn23)n1 | binding | – | 1 µM | 82
Cc1nc(C2CCN(C(=O)c3ccc(OC(F)(F)F)cc3N)CC2)c2ncc(N3CCN(C)CC3)cc2n1 | cell-free assay | competition with immobilised ligand | 1 µM | 100
Nc1ncc2c(n1)-c1c([nH]c3ccc(C#CC4CC4)cc13)CCCC2 | binding | competition with immobilised ligand | 1 µM | 98
c1cncc(-c2cccc(Nc3nccc(NC4CCCCC4)n3)c2)c1 | binding | competition with immobilised ligand | 10 µM | 74
CCOCCn1cc(C(=O)Nc2ccc(-n3nc(-c4cccnc4)cc3C(F)(F)F)cn2)ccc1=O | cell-free assay | competition with immobilised ligand | 1 µM | 100
O=C(NCCCN1CCOCC1)c1ccc(Nc2ncc(Cl)c(-c3ccc(Cl)s3)n2)cc1 | binding | competition with immobilised ligand | 1 µM | 59
C[C@@]1(Cc2ccc(C#N)cc2)C(=O)N(c2cc(Cl)cc(Cl)c2)c2ncc(C(=O)NC3(c4nc(C5CCC5)no4)CC3)n21 | cell-free assay | competition with immobilised ligand | 1 µM | 100
CC1CCCN1c1nccc(-c2cnn3ncccc23)n1 (stereo not shown) | binding | – | 1 µM | 100
C[C@@H](c1ccc(-n2cnc3c(N)ncnc32)cc1)N1CCc2nn(C)c(Cc3ccccc3)c2C1=O | binding | competition with immobilised ligand | 0.1 µM | 91
CCN1CCN(Cc2ccc(C(=O)Nc3ccc(C)c(Oc4ccc5c(c4)CC(=O)N5)c3)cc2C(F)(F)F)CC1 | binding | competition with immobilised ligand | 1 µM | 93
N[C@H]1CCN(c2nccc(-c3cnn4ncccc34)n2)C1 | binding | – | 1 µM | 97
O=C(Nc1cnc(Oc2ccc(F)cc2)nc1)N1CCc2ncccc2[C@@H]1c1ccc(F)cc1 | cell-free assay | competition with immobilised ligand | 1 µM | 84
Cc1cnc(Nc2ccc(C(=O)N3CCC(N4CCCC4)CC3)cc2)nc1-c1cc2ccccc2s1 | binding | competition with immobilised ligand | 1 µM | 44
CNCc1ccccc1-c1csc([C@@H](C)Nc2nc(C)nc3cc(OC)c(OC)cc23)c1 | cell-free assay | competition with immobilised ligand | 1 µM | 95
COc1ccnn2ncc(-c3ccnc(N(C)C)n3)c12 | binding | – | 1 µM | 99
